This passage reports IC50 results from BindingDB's records for doi:10.1016/j.bmcl.2009.02.010 (Konkuk University, 2009).

Assay [1] addresses T1, Replicase polyprotein 1ab (Severe acute respiratory syndrome coronavirus, UniProt P0C6X7). Kind of assay: Inhibition of ATPase activity of SCV helicase assessed as phosphate release by colorimetric assay. Summed up: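 Purified SCV NTPase/helicase (400 nM in 50 mM Tris/HCl pH 6.6) preincubated with compounds for 5 min at rt. Stopped with malachite green/molybdate reagent in 1 M HCl. A620 read after 5 min, with phosphate from a standard curve.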

Assay [2] addresses T1, Replicase polyprotein 1ab. Kind of assay: Inhibition of SCV helicase assessed as duplex-DNA unwinding by FRET based assay. In outline:
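Substrate was 25-bp dsDNA with a 20-dT 5′-overhang. SCV helicase (150 nM in 20 mM HEPES pH 7.4) preincubated with compounds for 5 min at rt. Started with 5X reaction solution (5 mM MgCl2, 45 mM ATP, 25 mM DTT, 100 nM dsDNA substrate as 5X concentrations), then 2 min at 37 °C. Stopped with EDTA plus unmodified trap oligomer, with FRET read-out.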

A value given as a limit tells only on which side of the number the result lay.

With `O=C(O)C(=O)CC(=O)c1cccc(OCc2ccccc2)c1`, the IC50 in assay [1] and in assay [2] was above 50 µM each time.
In the case of `O=C(O)C(=O)CC(=O)c1ccc(OCc2ccc(Cl)cc2)cc1` [4-(4-(4-chlorobenzyloxy)phenyl)-2-hydroxy-4-oxobut-2-enoic acid], the IC50 in assay [1] and in assay [2] was above 50 µM in each case.
On to `O=C(O)C(=O)CC(=O)c1ccccc1OCc1ccccc1`, for which the IC50 in assay [1] and in assay [2] was above 50 µM each time.
